# Measured values: ChEMBL document CHEMBL4834495, “A Green-Absorbing, Red-Fluorescent Phenalenone-Based Photosensitizer as a Theranostic Agent for Photodynamic Therapy” (ACS Med Chem Lett, 2021)
# The source made the active and inactive calls. No cut-off for these calls is given here.
# Legend:
# [1] = Induction of singlet oxygen generation in PBS assessed as singlet oxygen quantum yield at pH 7.4 irradiated with 490 nm LED light by ABDA sensor based UV-Vis spectrometer analysis; type: functional
# [2] = Absorption property of the compound in PBS containing 1% DMSO assessed as maximum absorption wavelength at pH 7.4 by UV-visible spectrophotometric method; type: physicochemical; conditions: buffer
# [3] = Induction of singlet oxygen generation in PBS assessed as singlet oxygen quantum yield at pH 7.4 irradiated with 415 nm LED light by ABDA sensor based UV-Vis spectrometer analysis; type: functional
# PANC-1 [4] = assay: Phototoxicity against human PANC-1 cells assessed as reduction in cell viability incubated for 3 hrs followed by 525 nm green-light irradiation for 15 mins and measured after overnight incubation by MTT assay; type: functional, cell-based
# Outline: (§1)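 PANC-1 cells were treated with compound (0–2 μM), then either kept dark or irradiated 15 min under a green-filtered lamp (emission max 525 nm, 16.61 J/cm2). Cells were then cultured 24 h in the dark, and viability was read by standard MTT assay. Data are mean ± SD, n = 9; IC50 was taken from the dose–response.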
# [5] = Solubility of the compound in PBS containing 1% DMSO assessed as aggregate formation by measuring reduction in fluorescence intensity at 2 uM at pH 7.4 by fluorescence analysis; type: physicochemical; conditions: buffer, pH 7.4, 2 µM
# PANC-1 [6] = assay: Induction of apoptosis in human PANC-1 cells at 0.5 uM incubated for 3 hrs followed by irradiation with 525 nm green lamp light for 15 mins and measured after 24 hrs by Annexin V-FITC/PI staining based fluorescence microscopy; conditions: time 1635.0 min
# [7] = Absorption property of the compound in PBS assessed as molar extinction coefficient in presence of BSA by absorbance based analysis; type: physicochemical; conditions: buffer
# PANC-1 [8] = assay: Induction of apoptosis in human PANC-1 cells at 0.5 uM incubated for 3 hrs followed by incubation under dark conditions for 30 mins by Annexin V-FITC/PI staining based flow cytometric analysis; type: functional, cell-based; conditions: time 210.0 min
# PANC-1 [9] = assay: Antitumor activity against human PANC-1 cell 3D spheroids assessed as changes in spheroid morphology and density incubated for 3 hrs followed by irradiation with 525 nm green lamp light for 15 mins and measured after 27 hrs by ReadyProbes Blue/Green reagent based cell viability imaging analysis; type: functional; conditions: dose 0.063-1.5 µM, time 1815.0 min
# Outline: (§2)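 PANC-1 spheroids incubated 3 h with compound (0–1.5 μM), then either kept dark or irradiated 15 min with a green-filtered lamp (emission max 525 nm, 16.61 J/cm2). Diameter and morphology were assessed from bright-field images. Viability was imaged at 10× with the ReadyProbes Blue/Green kit: Hoechst 33342 stains all nuclei blue, and a green nuclear dye stains dead cells.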
# [10] = Photostability of the compound in PBS assessed as absorbance at 546 nm at 2 uM measured upon irradiation with 530 nm LED light in presence of BSA by absorbance based analysis; type: physicochemical; conditions: buffer
# PANC-1 [11] = assay: Antitumor activity against human PANC-1 cell 3D spheroids assessed as total spheroid breakage at 1.5 uM incubated for 3 hrs followed by irradiation with 525 nm green lamp light for 15 mins and measured after 27 hrs by ReadyProbes Blue/Green reagent based cell viability imaging analysis; type: functional; conditions: time 1815.0 min; outline: as §2
# [12] = Solubility of the compound in PBS containing 1% DMSO assessed as aggregate formation by measuring reduction in singlet oxygen formation irradiated with 530 nm LED light by ABDA sensor based UV-Vis spectrometer analysis; type: physicochemical; conditions: buffer
# PANC-1 [13] = assay: Antitumor activity against human PANC-1 cell 3D spheroids assessed as spheroid diameter at 0.063 to 1.5 uM incubated for 3 hrs under dark conditions by ReadyProbes Blue/Green reagent based cell viability imaging analysis; type: functional; conditions: dose 0.063-1.5 µM; outline: as §2
# PANC-1 [14] = assay: Antitumor activity against human PANC-1 cell 3D spheroids assessed as spheroid cell death at 0.38 to 1.5 uM incubated for 3 hrs followed by irradiation with 525 nm green lamp light for 15 mins and measured after 27 hrs by Hoechst33342 nuclear staining based analysis; type: functional; conditions: dose 0.38-1.5 µM, time 1815.0 min; outline: as §2
# [15] = Fluorescence property of the compound in DMSO assessed as quantum yield; type: physicochemical
# [16] = Emission property of the compound in DMSO assessed as maximum emission wavelength; type: physicochemical
# PANC-1 [17] = assay: Antitumor activity against human PANC-1 cell 3D spheroids assessed as spheroid cell death at 0.063 to 1.5 uM incubated for 3 hrs under dark conditions by Hoechst33342 staining based analysis; type: functional; conditions: dose 0.063-1.5 µM; outline: as §2
# PANC-1 [18] = assay: Antitumor activity against human PANC-1 cell 3D spheroids assessed as reduction in spheroid diameter at 0.063 to 1.5 uM incubated for 3 hrs followed by irradiation with 525 nm green lamp light for 15 mins and measured after 27 hrs by ReadyProbes Blue/Green reagent based cell viability imaging analysis; type: functional; conditions: dose 0.063-1.5 µM, time 1815.0 min; outline: as §2
# [19] = Induction of singlet oxygen generation in DMSO assessed as singlet oxygen quantum yield at pH 7.4 irradiated with 530 nm LED light by ABDA sensor based UV-Vis spectrometer analysis; type: functional
# PANC-1 [20] = assay: Induction of ROS production in human PANC-1 cells assessed as increase in green fluorescence intensity at 2 uM incubated for 3 hrs followed by irradiation with 530 nm LED light for 10 mins by DCFH2-DA staining based fluorescence microscopy; type: functional, cell-based; conditions: time 190.0 min
# Outline: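 PANC-1 cells in reduced-serum Opti-MEM received compound from a DMSO stock (2 μM final) for 3 h, plus the ROS sensor DCFH2-DA. Cells were irradiated at 530 nm for 10 min (11.14 J/cm2). Green DCF fluorescence was imaged by fluorescence microscopy and compared with non-irradiated cells and with single-agent irradiated controls.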
# [21] = Absorption property of the compound in DMSO assessed as maximum absorption wavelength at pH 7.4 by UV-visible spectrophotometric method; type: physicochemical
# [22] = Solubility of the compound in Opti-MEM medium assessed as aggregate formation by measuring reduction in fluorescence intensity at 9 uM by fluorescence analysis; type: physicochemical
# [23] = Solubility of the compound in DMEM medium assessed as aggregate formation by measuring reduction in fluorescence intensity at 9 uM by fluorescence analysis; type: physicochemical
# PANC-1 [24] = assay: Antitumor activity against human PANC-1 cell 3D spheroids assessed as total spheroid breakage at 0.063 to 1.5 uM incubated for 3 hrs under dark conditions by ReadyProbes Blue/Green reagent based cell viability imaging analysis; type: functional; conditions: dose 0.063-1.5 µM; outline: as §2
# PANC-1 [25] = assay: Dark toxicity against human PANC-1 cells assessed as reduction in cell viability incubated for 24 hrs by MTT assay; type: functional, cell-based; conditions: PANC-1, 24 h; outline: as §1
# [26] = Absorption property of the compound in PBS assessed as molar extinction coefficient by absorbance based analysis; type: physicochemical; conditions: buffer
smiles,measurement,setting,value
O=C1OC2(c3ccccc31)c1cc(Br)c(O)c(Br)c1Oc1c2cc(Br)c(O)c1Br,Activity,[1],0.57
O=C1C=Cc2cccc3ccc(O)c1c23,Activity,[2],439 nm
same,Activity,[3],0.96
COc1ccc2cccc3c2c1C(=O)C(Br)=C3,Activity,[2],427 nm
same,Activity,[3],0.89
COc1ccc2cccc3c2c1C(=O)C=C3,Activity,[2],418 nm
same,Activity,[3],0.68
Nc1c(Br)cc2c3c(cccc13)C(=O)C(Br)=C2,Activity,PANC-1 [4],Dose-Dependent Effect
same,IC50,"PANC-1 [4]; PANC-1, light or radiation study",166 nM
same,solubility,[5],Insoluble
same,Activity,PANC-1 [6],Active
same,Activity,[7],12695 M⁻¹ cm⁻¹
same,Activity,PANC-1 [8],inactive
same,Activity,PANC-1 [9],Dose-Dependent Effect
same,Stabilty,[10],Stable
same,Activity,PANC-1 [11],Active
same,solubility,[12],Insoluble
same,Activity,PANC-1 [13],inactive
same,Activity,PANC-1 [14],Active
same,Activity,[2],546 nm
same,Activity,[15],0.29
same,Activity,[16],602 nm
same,Activity,PANC-1 [17],inactive
same,Activity,PANC-1 [18],Active
same,Activity,[19],0.47
same,Activity,PANC-1 [20],Active
same,Activity,[21],525 nm
same,solubility,[22],Insoluble
same,solubility,[23],Insoluble
same,Activity,PANC-1 [24],inactive
same,IC50,PANC-1 [25],> 2000 nM
Nc1cc2c3c(c(O)ccc3c1)C(=O)C=C2,Activity,[1],< 0.01
same,Activity,[2],485 nm
CCN(CC)c1ccc2c(-c3ccccc3C(=O)O)c3ccc(=[N+](CC)CC)cc-3oc2c1.[Cl-] [RHODAMINE],Activity,[15],0.5
O=C1C=Cc2cccc3cccc1c23 [PERINAPHTHENONE],Activity,[26],10000 M⁻¹ cm⁻¹
same,Activity,[3],1
Nc1cc2c3c(cccc3c1)C(=O)C=C2,Activity,[2],457 nm
same,Activity,[3],0.18
Nc1ccc2c3c(cccc13)C(=O)C=C2,Activity,[26],12736 M⁻¹ cm⁻¹
same,Activity,[2],548 nm
same,Activity,[15],0.26
same,Activity,[16],597 nm
same,Activity,[19],< 0.01
same,Activity,[21],518 nm
Nc1cc2c3c(cccc3c1Br)C(=O)C=C2,Activity,[2],458 nm
same,Activity,[3],0.1
